Experimental data of several laboratories.
Observed: metabolic stability
Host: human

| SMILES | medium | concentration | pH | measurement | value |
| --- | --- | --- | --- | --- | --- |
| O=C(NCc1nc(-c2ccc(C(F)(F)F)cc2)cs1)[C@H]1CCCN(C(=O)CO[C@H]2CCCNC2)C1 | liver microsomes | 0.5 µM | – | microsomal CLint | 13 µL/min/mg |
| COc1cc(-c2cc(C(C)=O)n3ccccc23)c(OC)cc1Cn1ccnc1 | liver microsomes | – | pH 7.4 | scaled CLint | 15.6 mL/min/kg |
| COCC(=O)N1CCC[C@H](C(=O)NCc2nc(-c3ccc(OC(F)(F)F)cc3)cs2)C1 | liver microsomes | 0.5 µM | – | microsomal CLint | 37 µL/min/mg |
| CCCN(CCC)CCOc1ccc2c(=O)c3c([nH]c2c1)CCCC3 | liver microsomes | 1 µM | pH 7.4 | microsomal CLint | 17.5 µL/min/mg |
| Cc1cc(S(=O)(=O)NC2CC(N3CCN(CC4CCN(c5cccc6c5n(C)c(=O)n6C5CCC(=O)NC5=O)CC4)CC3)C2)ccc1Nc1ncc(C(F)(F)F)c(N2CCC[C@](C)(O)C2)n1 (stereo partly drawn) | liver microsomes | 1 µM | – | scaled CLint | < 14 mL/min/kg |
| CCN(CC)CCOc1ccc2c(=O)c3c([nH]c2c1)CCCC3 | liver microsomes | 1 µM | pH 7.4 | microsomal CLint | 6.65 µL/min/mg |
| CCOCC(=O)N1C2CCC(C(=O)NCc3nc(-c4ccc(C#N)cc4)cs3)C1CC2 (stereo not drawn) | liver microsomes | 0.5 µM | – | microsomal CLint | 42 µL/min/mg |
| Cc1cc(S(=O)(=O)N[C@]2(C)C[C@@H](N3CCN(CC4CCN(c5ccc6c(c5F)n(C)c(=O)n6C5CCC(=O)NC5=O)CC4)CC3)C2)ccc1Nc1ncc(C(F)(F)F)c(N2CCC[C@](C)(O)C2)n1 (stereo partly drawn) | liver microsomes | 1 µM | – | scaled CLint | 120 mL/min/kg |
| CC(C)(C)OC(=O)N1CCC(Oc2ccc3c(=O)c4c(Cl)cc(F)cc4[nH]c3c2)CC1 | liver microsomes | 1 µM | pH 7.4 | microsomal CLint | 7.13 µL/min/mg |
| NCCOCC(=O)N1CCC[C@H](C(=O)NCc2nc(-c3ccc(C(F)(F)F)cc3)cs2)C1 | hepatocytes | 0.5 µM | – | scaled CLint | < 3.4 mL/min/kg |
| O=c1c2ccc(OCc3ccc(OC(F)(F)F)cc3)cc2[nH]c2cc(Cl)cc(F)c12 | liver microsomes | 1 µM | pH 7.4 | microsomal CLint | 14.9 µL/min/mg |
| CNS(=O)(=O)c1ccc(Nc2ncc(C(F)(F)F)c([C@H]3CC[C@@](C)(O)CC3)n2)c(C)c1 | liver microsomes | 1 µM | – | scaled CLint | < 14 mL/min/kg |
| O=c1c2cccc(Oc3ccc(OC(F)(F)F)cc3)c2[nH]c2cc(Cl)cc(F)c12 | liver microsomes | 1 µM | pH 7.4 | microsomal CLint | 6.75 µL/min/mg |
| C[C@H](O)c1ccc(NS(=O)(=O)c2ccc(OCC3CCC3)c(Cl)c2)c2nn(C)cc12 | hepatocytes | 1 µM | – | hepatocyte CLint | 167 µL/min/10⁶ cells |
| Cc1cc(S(=O)(=O)N[C@H]2C[C@H](CN3CCN(c4ccc(C5CCC(=O)NC5=O)c(Cl)c4)CC3)C2)ccc1Nc1ncc(C(F)(F)F)c(N2CCC[C@](C)(O)C2)n1 (stereo partly drawn) | liver microsomes | 1 µM | – | scaled CLint | 21 mL/min/kg |
| COCC(=O)N1CCC[C@H](C(=O)NCc2nc(-c3ccccc3)cs2)C1 | liver microsomes | 0.5 µM | – | microsomal CLint | < 7 µL/min/mg |
| O=c1c2ccc(OC3CCNCC3)cc2[nH]c2cc(F)cc(Cl)c12 | liver microsomes | 1 µM | pH 7.4 | microsomal CLint | 13.9 µL/min/mg |
| CNS(=O)(=O)c1ccc(Nc2ncc(C(F)(F)F)c(N3CCC[C@](C)(O)C3)n2)c(C)c1 | liver microsomes | 1 µM | – | scaled CLint | 29 mL/min/kg |
| CCONC(=O)N1CCC[C@H](C(=O)NCc2nc(-c3ccc(C#N)cc3)cs2)C1 | liver microsomes | 0.5 µM | – | scaled CLint | 11 mL/min/kg |
| C[C@]1(O)CCCN(c2nc(Nc3ccc(S(=O)(=O)N[C@H]4CC[C@H](CN5CCN(c6ccc(C7CCC(=O)NC7=O)c(F)c6)CC5)CC4)cc3F)ncc2C(F)(F)F)C1 (stereo partly drawn) | liver microsomes | 1 µM | – | scaled CLint | < 14 mL/min/kg |
| O=c1c2cc(F)c(Oc3ccc(OC(F)(F)F)cc3)cc2[nH]c2cc(Cl)cc(F)c12 | liver microsomes | 1 µM | pH 7.4 | microsomal CLint | 2.63 µL/min/mg |
| CC(C)(N)COCC(=O)N1CCC[C@H](C(=O)NCc2nc(-c3ccc(C(F)(F)F)cc3)cs2)C1 | liver microsomes | 0.5 µM | – | microsomal CLint | < 3 µL/min/mg |
| CNS(=O)(=O)c1ccc(Nc2ncc(C(F)(F)F)c(N3CCC(C)(O)CC3)n2)c(C)c1 | liver microsomes | 1 µM | – | scaled CLint | 48 mL/min/kg |
| C[C@H](O)c1cnc(NS(=O)(=O)c2ccc(Cl)c(Cl)c2)nc1 | hepatocytes | 1 µM | – | hepatocyte CLint | < 3 µL/min/10⁶ cells |
| CC(C)(C)OC(=O)N1CCC(Oc2ccc3c(=O)c4c(F)cc(Cl)cc4[nH]c3c2)C1 (stereo not drawn) | liver microsomes | 1 µM | pH 7.4 | microsomal CLint | 17.3 µL/min/mg |
| Cc1cc(S(=O)(=O)NC2CCC(CC3CCN(c4ccc(C5CCC(=O)NC5=O)cc4)CC3)CC2)ccc1Nc1ncc(C(F)(F)F)c(N2CCC[C@](C)(O)C2)n1 (stereo partly drawn) | liver microsomes | 1 µM | – | scaled CLint | 17 mL/min/kg |
| CCOCC(=O)N1CCC[C@H](C(=O)NCc2nc(-c3ccc(C)nc3)cs2)C1 | liver microsomes | 0.5 µM | – | scaled CLint | 11 mL/min/kg |
